PP1 counter = PP1-alpha phosphatase inhibitors, primary screen, counter-screen for PP5 inhibitor project, biochemical, fluorescence, OMFP substrate, single point. purified PP1alpha. 0.9% of 320,000 active. AID 2235, 2010. inhibition, % at 6.7 µM. Serine/threonine-protein phosphatase PP1-alpha catalytic subunit (Homo sapiens), P62136;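 active means inhibition above the mean inhibition of all tested compounds plus 3 SD, computed separately for each screening campaign, cut at about 15% in these data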
core dimer inh = inhibitors of HCV core protein dimerization, primary screen, biochemical, TR-FRET, high-throughput | inhibition, % at 5 µM | TR-FRET GST/Flag-core106 dimerization, 1536-well | 0.33% of 300,000 active | AID 1899, 2009;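 active means inhibition above the mean of all tested compounds plus 3 SD, set per screening campaign, cut at about 45% in these data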
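Test system: GST/Flag-tagged HCV core106 proteins; Medium: KF-containing HEPES buffer, pH 7.45, DTT, CHAPS, BSA; Times: compound-protein-antibody incubation 4 h at 22.5 °C; Detection: TR-FRET 671 and 617 nm emission; Benchmarks: wells lacking GST-core106 and wells with excess unlabelled core106.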
CTSL1 counter = Fasciola hepatica cathepsin L1 inhibitors, primary screen, counter-screen for PFM18AAP inhibitor project, biochemical, QFRET, fluorogenic peptide substrate. 0.49% of 300,000 active. recombinant F. hepatica cathepsin L1, Z-Leu-Arg-MCA fluorescence. AID 1906, 2009. inhibition, % at 5.96 µM;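 active means inhibition above the mean of all tested compounds plus 3 SD, set per screening campaign, cut at about 17% in these data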
Myeloid diff 2 = induction of myeloid progenitor differentiation, primary screen, cell-based, flow cytometry, MLPCN library; ER-HoxA9 myeloid progenitors, lysozyme-GFP differentiation; calls only at 10 µM; 1% of 360,000 active;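 active means normalized GFP-positive differentiation at or above the plate's own cutoff, the solvent-only control mean plus 3 SD; inconclusive means no clear call, values can overlap the other calls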;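 further: cells exposed to compound for four days before flow analysis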
PP5 inh = PP5 phosphatase inhibitors, primary screen, biochemical, fluorescence; purified PP5c, OMFP substrate fluorescence; inhibition, % at 6.7 µM; Serine/threonine-protein phosphatase 5 (Homo sapiens), P53041; AID 1987, 2009; 0.18% of 320,000 active;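 active means inhibition above the campaign's mean inhibition across all tested compounds plus 3 SD, cut at about 9.5% in these data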
Target sequence (P53041 whole entry, looked up): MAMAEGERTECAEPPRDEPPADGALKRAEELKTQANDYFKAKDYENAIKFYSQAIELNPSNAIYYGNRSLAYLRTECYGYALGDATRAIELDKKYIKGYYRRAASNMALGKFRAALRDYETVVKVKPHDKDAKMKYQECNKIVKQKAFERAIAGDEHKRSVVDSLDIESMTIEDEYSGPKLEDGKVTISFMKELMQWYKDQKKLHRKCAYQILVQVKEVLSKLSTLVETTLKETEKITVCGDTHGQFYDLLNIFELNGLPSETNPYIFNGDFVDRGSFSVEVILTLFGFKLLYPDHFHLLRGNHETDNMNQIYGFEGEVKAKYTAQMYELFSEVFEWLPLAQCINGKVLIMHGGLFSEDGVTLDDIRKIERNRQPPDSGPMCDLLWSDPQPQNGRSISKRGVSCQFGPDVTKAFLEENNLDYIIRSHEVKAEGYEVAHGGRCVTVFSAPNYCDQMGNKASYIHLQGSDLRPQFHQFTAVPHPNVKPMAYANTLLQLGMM
NadD inh = inhibitors of S. aureus NadD, primary screen, biochemical, colorimetric, uHTS; Nicotinate-nucleotide adenylyltransferase NadD (Staphylococcus aureus N315); purified NadD enzyme, colorimetric absorbance read-out; inhibition, % at 20 µM; 0.78% of 360,000 active; in the data active means inhibition above about 26%
PP1 confirm = PP1 phosphatase inhibitors, confirmation, biochemical, fluorescence, OMFP substrate, triplicate; shares compounds with PP1 counter; purified PP1alpha; inhibition, % at 6.7 µM; 52% of 1,900 active;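 active means mean PP1 inhibition above a set limit taken from the earlier primary screen, cut at about 15% in these data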
PP5 counter = PP5 phosphatase inhibition by PP1 hits, confirmation, counter-screen for PP1 inhibitor project, biochemical, fluorescence, triplicate; inhibition, % at 6.7 µM; shares compounds with PP1 counter; AID 2360, 2010; 4% of 1,900 active; purified PP5c, OMFP fluorescence;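 active means mean PP5 inhibition over triplicate wells above about 9.5% taken from the earlier PP1 screen, limit read from the data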
Numbers stand for hits; n = inactive; u = inconclusive; x = no result given; + = active, no number. An excerpt weighted towards active compounds, which were near 3.1% of everything screened.

SMILES	PP1 counter	core dimer inh	CTSL1 counter	Myeloid diff 2	PP5 inh	NadD inh	PP1 confirm	PP5 counter
Oc1c(C(c2ccccn2)N2CCCCC2)cc(Cl)c2cccnc12 (stereo not given)	75.5	n	n	n	n	n	73.1	n
CC(=O)NCCC(=O)NCc1ccc(F)cc1	19	n	n	n	n	n	n	n
CCOC(=O)C1=C(C)N=c2sc(=Cc3ccc(OCC(=O)O)cc3)c(=O)n2C1c1ccc(Cl)cc1 (stereo not given)	x	x	x	n	x	n	x	x
C#CCn1cc(/C=N/Nc2nc3ccccc3[nH]2)c2ccccc21	21.7	n	n	n	n	n	23.8	n
CCNC(=O)C1CCCN(C(=O)c2cc(C)oc2C)CC1 (stereo not given)	x	x	x	n	x	n	x	x
CCOC(=O)N1CCN(C(=O)C[C@@H]2C[C@@]3(C(=O)OC)CCCCC=C3N(Cc3ccccc3)C2=O)CC1	x	x	x	n	x	n	x	x
O=C(Nc1ccccc1C(=O)O)c1cccc(S(=O)(=O)Nc2ccc(Br)cc2)c1	18	n	n	n	n	n	n	n
Clc1ccc(N(CC2CO2)CC2CO2)cc1 (stereo not given)	x	x	x	n	x	n	x	x
CN1CCN(C(c2ccc(C(F)(F)F)cc2)c2cc(Cl)c3cccnc3c2O)CC1 (stereo not given)	21.2	n	n	x	n	x	n	n
Nc1nc2ncc(CNc3ccc(C(=O)N[C@@H](CCC(=O)O)C(=O)O)cc3)nc2c(=O)[nH]1	n	n	n	n	n	n	x	x
O=C(NC1CCCN(Cc2ccc(Cl)cc2)C1)C1CCC1 (stereo not given)	n	n	n	x	n	n	x	x
COc1ccc(C2CC(c3cccs3)=NN2C(=O)c2ccccc2)cc1OC (stereo not given)	n	n	n	n	n	n	x	x
O=c1cc(-c2c(O)c3ccccc3n(Cc3ccccc3)c2=O)[nH][nH]1	29	n	n	n	n	n	n	n
O=C(COC(=O)c1ccc([N+](=O)[O-])s1)NCCc1ccccc1	n	x	x	n	n	n	x	x
COc1cccc(NC(=O)C2(C)CCCN2C(=O)C(C)C)c1OC (stereo not given)	x	x	x	n	x	n	x	x
Oc1ccc(C=Nc2cccc3ncccc23)c(O)c1	n	n	n	n	n	n	x	x
Cc1ccc(C2=NN(C(=O)CCC(=O)O)C(c3cn(-c4ccccc4)nc3-c3ccc(C)cc3)C2)cc1 (stereo not given)	19.9	n	n	n	n	n	22.6	n
Cc1cnc(CNC(=O)C2CCC(=O)N(Cc3ccc(Cl)cc3)C2)[nH]1 (stereo not given)	n	n	n	n	n	n	x	x
COc1ccc(S(=O)(=O)N2CCCCCC2)cc1C(=O)OCc1cccc(OC)c1OC	n	n	n	n	n	n	x	x
COc1ccc(C2=NN(c3ccccc3)C(c3cn(CCC(=O)O)nc3-c3ccccc3)C2)cc1 (stereo not given)	24.0	n	n	n	n	n	n	n
CCN1CCN(C(c2ccc(C(F)(F)F)cc2)c2ccc3cccnc3c2O)CC1 (stereo not given)	18.3	n	n	n	n	n	n	n
CCOc1cccc(C=NNc2ccc(S(=O)(=O)Nc3ccccc3C(=O)O)cc2[N+](=O)[O-])c1O	x	x	x	n	x	n	x	x
